The text below walks through data of paper PMC5725227 (Pharmaceutical research, 2014).

For data set [1], the system named is A549 cells. Kind of data set: In-vitro cytotoxicity, crystal violet dye assay. It is filed as cell-based, human.
Data set [2] can be described thus: Plasma pharmacokinetics after i.v. administration. It is filed as in vivo, BALB/c mice. As to conditions: DIM-P, 5.0 mg/kg equivalent of DIM-P. A digest of the protocol: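 BALB/c mice, randomized (n = 6 per group) and fasted overnight, received a single i.v. dose (DIM-P equivalent 5.0 mg/kg). Plasma was deproteinized with acetonitrile and spun 15 min at 10,000 g. Analysis was C18 HPLC with acetonitrile:water 90:10 at 1.0 mL/min, UV 242 nm. Parameters were derived non-compartmentally.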

Each structure is given as a SMILES string.

In general, IC50 refers to the concentration at which inhibition is half-maximal. A higher IC50 goes with weaker potency in that assay. Broadly, the Cmax is the maximum level reached in the sampled fluid or tissue. Usually MRT stands for a mean duration of stay, worked out from the concentration-time curve. The Vss is the apparent volume that relates the amount in the body to the concentration in plasma or blood. In data set [1] (A549 cells, 72 h), `c1ccc(-c2ccc(C(c3c[nH]c4ccccc34)c3c[nH]c4ccccc34)cc2)cc1` [DIM-P, DIM-C-pPhC6H5] registered an IC50 of 6.8 ± 0.7 µM. In data set [2], the Cl turned out to be 0.629 ± 0.173 mL/min/kg, the Cmax turned out to be 216.25 ± 23.59 µg/mL, the K10-HL is recorded as 2.98 ± 0.65 hr^−1 and the mean residence time MRT was determined as 2.79 ± 1.02 h. In addition, the Vss in data set [2] stood at 0.18598 ± 0.02989 L/kg. Moreover, the “AUC0–24” value in data set [2] (non-compartment analysis) was found to be 124.22 ± 13.65 µg·h/mL.
As to `CC(=O)O[C@@]12CO[C@@H]1C[C@H](O)[C@@]1(C)C(=O)[C@H](O)C3=C(C)[C@@H](OC(=O)[C@H](O)[C@@H](NC(=O)OC(C)(C)C)c4ccccc4)C[C@@](O)([C@@H](OC(=O)c4ccccc4)[C@H]21)C3(C)C` [Doc, Docetaxel, reference compound], in data set [1] (Homo sapiens, A549, 72 h), the IC50 amounted to 0.02 ± 0.01 µM.
